In ChEMBL document CHEMBL1146470, “Highly hydroxylated triterpenes from Salvia kronenburgii” (J Nat Prod, 2004):
In brackets after ≈: the same amount, converted by molar mass.

How the values were obtained:
[1] = test system: A2780; assay: Cytotoxicity against human A2780 cells; assay type: functional, cell-based
Method in brief: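 Run on the human ovarian cancer line A2780 by a previously described protocol, with actinomycin D at 2 μg/mL as the positive control.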

[2] = test system: SF-268; assay: Cytotoxicity against human SF268 cells; assay type: functional
[3] = test system: EKVX; assay: Cytotoxicity against human EKVX cells; assay type: functional
Method in brief: (§1)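 NCI 60-cell-line panel screen over a 5-log dose range; growth inhibition expressed as log GI50. Preceded by an NCI one-dose primary screen on three lines (H460, MCF7, SF-268) reported as growth percentages.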

[4] = test system: T47D; assay: Cytotoxicity against human T47D cells; assay type: functional; method in brief: as §1
[5] = test system: RXF 393; assay: Cytotoxicity against human RXF393 cells; assay type: functional; method in brief: as §1
[6] = test system: MCF7; assay: Cytotoxicity against human MCF7 cells; assay type: functional
[7] = test system: NCI-H460; assay: Cytotoxicity against human H460 cells; assay type: functional

For `CC1(C)CC[C@]2(C)CC[C@]3(C)C(=C[C@@H](O)[C@@H]4[C@@]5(C)[C@H](O)[C@@H](O)[C@H](O)C(C)(C)[C@@H]5CC[C@]43C)[C@@H]2C1`, the IC50 [1] was 27.9 mg/L (≈ 58.8 µM).
`CC(=O)O[C@H]1[C@H](O)[C@@H](O)[C@]2(C)C3=CC=C4[C@@H]5CC(C)(C)CC[C@]5(C)CC[C@@]4(C)[C@]3(C)CC[C@H]2C1(C)C` gave an IC50 [1] of 36.9 mg/L (≈ 74 µM).
`CC(=O)O[C@@H]1C[C@@]2(C)C(=CC[C@]3(C)[C@@H]2[C@H](O)C=C2[C@@H]4[C@@H](C)[C@H](C)CC[C@]4(C)CC[C@]23C)C(C)(C)[C@H]1O` gave an IC50 [1] of 34.2 mg/L (≈ 68.6 µM).
For `CC(=O)O[C@H]1[C@H](O)[C@@H](O)[C@]2(C)[C@H]3[C@H](O)C=C4[C@@H]5CC(C)(C)CC[C@]5(C)CC[C@@]4(C)[C@]3(C)CC[C@H]2C1(C)C`, the IC50 [1] was 38.5 mg/L (≈ 74.5 µM).
`CC(=O)O[C@H]1[C@H](O)C[C@]2(C)C3=CC=C4[C@@H]5[C@@H](C)[C@@](C)(O)CC[C@]5(C)CC[C@@]4(C)[C@]3(C)CC[C@H]2C1(C)C` gave an IC50 [1] of 33.3 mg/L (≈ 66.8 µM).
For `CC(=O)O[C@H]1[C@H](O)[C@@H](O)[C@]2(C)[C@H]3C(=O)C=C4[C@@H]5[C@@H](C)[C@H](C)CC[C@]5(C)CC[C@@]4(C)[C@]3(C)CC[C@H]2C1(C)C`, the IC50 [1] was 26 mg/L (≈ 50.5 µM).
With `C[C@H]1[C@H](C)CC[C@]2(C)CC[C@]3(C)C(=C[C@@H](O)[C@@H]4[C@@]5(C)[C@H](O)[C@@H](O)[C@H](O)C(C)(C)[C@@H]5CC[C@]43C)[C@H]12` the IC50 [1] was 27.7 mg/L (≈ 58.3 µM), the Activity [2] was 18% and the GI50 [3] was 0.0219 µM. It also gave a GI50 [4] of 18.6 µM, a GI50 [5] of 0.363 µM and an Activity [6] of -25%. It also gave an Activity [7] of -45%.
Compound `CC(=O)O[C@H]1[C@H](O)[C@@H](O)[C@]2(C)[C@H]3[C@H](O)C=C4[C@@H]5[C@@H](C)[C@H](C)CC[C@]5(C)CC[C@@]4(C)[C@]3(C)CC[C@H]2C1(C)C` has an IC50 [1] of 32.5 mg/L (≈ 62.9 µM).
`CC(=O)O[C@H]1[C@H](O)[C@@H](O)[C@]2(C)C3=CC=C4[C@@H]5[C@@H](C)[C@H](C)CC[C@]5(C)CC[C@@]4(C)[C@]3(C)CC[C@H]2C1(C)C` was tested, and the IC50 [1] was 37.5 mg/L (≈ 75.2 µM).
Work on `CC1(C)C[C@H]2C3=C[C@@H](O)[C@@H]4[C@@]5(C)CC[C@H](O)C(C)(C)[C@@H]5CC[C@@]4(C)[C@@]3(C)CC[C@@]2(C)C[C@H]1O` [SALVINEMOROL] yielded an IC50 [1] of 8.6 mg/L (≈ 18.7 µM).
Compound `C[C@H]1[C@H](C)[C@H]2C3=C[C@@H](O)[C@@H]4[C@@]5(C)CC[C@H](O)C(C)(C)[C@@H]5CC[C@@]4(C)[C@]3(C)CC[C@@]2(C)C[C@H]1O` [SALVISTAMINEOL] has an IC50 [1] of 21 mg/L (≈ 45.8 µM).
